# Redox H2O2 prof = compounds producing H2O2 with reducing agent – biochemical, NIH compound library profiling, artefact control for MLSCN library redox annotation, primary screen; DTT-dependent redox cycling H2O2, phenol red/HRP absorbance; 100% = 100 µM peroxide control, 0% = buffer; activation, % at 10 µM; actives 0.03% (n = 200,000); AID 878;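 active means activation of at least 50% relative to the plate's high and low controls in the primary single-dose screen; inactive means activation below 50%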;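 further: compound incubated with DTT at 0.8 mM final as the reducing agent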
# T cruzi repl = blocks replication of Trypanosoma cruzi. actives 1.4% (n = 300,000). T. cruzi beta-gal in NIH3T3, luminescence, 90 h. AID 1885. inhibition, % (concentration not given with the values);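 active means mean inhibition across valid replicates above about 55%, limit read from the data; inconclusive means mean below that limit but half or more replicates reach it; inactive means mean below it, under half of replicates reach it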;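 further: signal also drops with host cell toxicity which is not excluded here; 0% = plate median of DMSO wells and 100% = zero luminescence signal; higher percent means less beta-gal luminescence so fewer parasites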
#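 Test system: β-gal T. cruzi (Tulahuen C4) inside NIH/3T3 cells / Quantity: 5,000 cells/well / Measured by: luminescence from GalScreen with 0.05% NP40, read after 60 min / Medium: DMEM plus 2% FBS / Measure: parasite load inhibition, % / Reagent: Tulahuen C4 trypomastigotes, 5000/well / Schedule: co-culture of at least 90 h after 3 h attachment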
# L major viab = Leishmania major promastigote growth inhibition; Leishmania major promastigotes, resazurin fluorescence viability; inhibition, % at 10 µM; actives 9% (n = 200,000); AID 1063; in the data active means inhibition above about 50%;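 further: promastigotes grown with compound for 44 hours at 28 °C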
# Lipid droplet = modulators of hepatic lipid droplet formation; AML12 mouse hepatocytes, oleate lipid droplets, BODIPY imaging; inhibition, % at 6.5 µM; actives 0.4% (n = 240,000);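 active means lipid droplet intensity inhibited by at least 50%, with more than 500 cells counted; inconclusive means wells with under 300 cells, treated as cytotoxic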
#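 Assay system: AML12 hepatocytes (mouse); Probe or stimulus: oleic acid at 100 µM to induce lipid droplet formation; Dosing: compound at 6.5 µM only; Schedule: compound with oleate, overnight; Detection: fluorescence imaging, 20x objective, two fields per well; Measure: % inhibition of lipid droplet signal.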
# MPTP block = inhibitors of mitochondrial permeability transition pore. isolated mouse mitochondria, Ca2+ swelling absorbance, 30 min. inhibition, % at 10 µM. actives 1.4% (n = 360,000);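 active means inhibition of 50% or more, scaled per plate between neutral and stimulator controls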;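 further: 0% = DMSO wells given calcium and 100% = 1 mM EGTA wells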
# The depositor's hits bear a star; u = inconclusive; x = no result shown. The entries come from a sample that favours hits as a whole.
SMILES,Redox H2O2 prof,T cruzi repl,L major viab,Lipid droplet,MPTP block
CCOC(=O)c1c(C)nc2sc3c(=O)n(-c4ccc(C(C)=O)cc4)nnc3c2c1-c1ccc(OC)cc1,-9,31,44,x,0
CCNC(=O)NC(=O)C(C)OC(=O)c1oc2ccccc2c1CSC1CCCCC1 (configuration not stated),0,25,72*,4,2
OCC1OC(n2cnc3c(SCc4ccccc4)nc(F)nc32)C(O)C1O (configuration not stated),x,x,x,x,0
O=C(COC(=O)C1CC1)Nc1ccc(S(=O)(=O)N2CCOCC2)cc1,x,x,x,x,-1
O=C(NNC(=O)c1ccc([N+](=O)[O-])cc1Cl)c1ccncc1,0,-19,84*,-6,1
O=c1cc(N2CCCCC2)c(-c2ccccc2)nn1Cc1ccc(F)cc1,-1,55*,24,4,0
O=C(O)CC1S/C(=N/N=C/C2CC=CCC2)NC1=O (configuration not stated),-1,-11,-4,-7,-1
NS(=O)(=O)c1ccc(NC(=S)NC(=O)c2ccc(Br)o2)cc1,-1,-9,-8,3,0
COc1cccc2cc(S(=O)(=O)c3ccccc3)c(=Nc3ccc4c(c3)OCCO4)oc12,1,21,92*,2,3
COc1ccc(/C=C/C(=O)c2ccccc2O)cc1CN1CCOCC1,0,9,24,-22,1
O=C(c1ccccc1F)N(Cc1cccnc1)Cc1cc2cc3c(cc2[nH]c1=O)OCCO3,0,2,-7,-7,-1
C#CCOc1ccc(C2C3=C(CC(C)(C)CC3=O)N(CC(=O)O)C3=C2C(=O)CC(C)(C)C3)cc1OC,x,-16,x,8,0
Cc1cccc(C(=O)Nc2nnc(-c3cccnc3)o2)c1,0,-1,65*,7,-4
COc1cc(OC)cc(C(=O)NNC(=O)C2CCCC2)c1,x,-15,x,-4,-1
COc1cc(CNCCc2ccccc2F)ccc1OCc1ccc(Cl)nc1,0,47,100*,24,31
N#CC(C(=O)Nc1cccc(Cl)c1)=C1Nc2ccccc2N1,0,6,-1,-2,2
COCCCN1CCN(C2Cc3ccccc3Sc3ccc(Cl)cc32)CC1 (configuration not stated),1,28,78*,5,-3
CCOc1ccc(C(=O)Nc2ccccc2N2CCN(C(=O)c3ccccc3)CC2)cc1[N+](=O)[O-],x,44,x,4,0
Cc1ccc(C)c(C(=O)CN2C3=NCCCN3c3ccccc32)c1,2,36,78*,x,0
O=C(COC(=O)[C@H](Cc1c[nH]c2ccccc12)NC(=O)c1ccc(Cl)cc1)Nc1ccc2c(c1)OCO2,0,-10,100*,8,7
O=C(CCC1CCCC1)N1CCN(C2CCCC2)CC1,-2,17,94*,-5,-3
O=C1CCCC2=C1C(c1ccccn1)Nc1ccc(C(=O)c3ccccc3)cc1N2 (configuration not stated),-1,-5,67*,-4,1
Cc1ccc(OCC(=O)NNC(=O)c2ccccc2OCc2c(C)noc2C)cc1,x,-6,x,x,1
COc1ccc(NC(=S)NC2CCCCC2)c(OC)c1,0,19,6,-48,-3
CC[N+](C)(C)CC/C=C1/c2ccccc2Sc2ccc(Cl)cc21,x,16,x,-20,2
SMILES,Redox H2O2 prof,T cruzi repl,L major viab,Lipid droplet,MPTP block
CN1/C(=C\C(=O)COc2ccc3c(c2)OCO3)C(C)(C)c2ccccc21,1,56*,32,-44,4
CCC1CCCCN1CCCNC(=O)c1cn(CC)c2ccc(S(=O)(=O)N3CCc4ccccc4C3)cc2c1=O (configuration not stated),0,29,98*,-17,0
O=C(Nc1ccc(OC(F)(F)F)cc1)c1[nH]ncc1[N+](=O)[O-],0,-1,-1,-16,6
Cc1ccc(NCc2nc3ccccc3n2C)cc1,0,-28,5,-11,-3
CCC(C)n1c(/C=C/c2ccccc2)nc2ccccc21 (configuration not stated),-1,20,93*,-14,2
C=C(CCC(=O)c1ccccc1)C(=O)c1ccccc1,0,-43,100*,-11,0
O=C(NCCc1nc2ccccc2[nH]1)c1cc([N+](=O)[O-])cc([N+](=O)[O-])c1,1,53,98*,-1,2
COc1ccc(CN2CCN(Cc3ccc(C)cc3)CC2)c(OC)c1,x,57*,x,-1,-1
Cc1ccc(-c2cnc3n2CCCCC3)cc1,-1,-7,-2,-7,-1
Cc1cc(=O)n2nc(N3CCCC(C(=O)NC4CCC(C)CC4)C3)sc2n1 (configuration not stated),x,2,x,-19,2
COc1ccc2nc(C)cc(Nc3ccccc3OC)c2c1,x,x,x,x,-1
COc1ccc(NC(=O)N(C)C[C@H]2Oc3ccc(NC(=O)CCN4CCOCC4)cc3C(=O)N([C@H](C)CO)C[C@@H]2C)cc1,x,x,x,x,0
COc1c(OC(C)=O)ccc(/C=C/c2ccc3cccc(OCc4ccccc4)c3n2)c1[N+](=O)[O-],0,10,62*,9,19
COc1ccc(Cl)cc1-c1cc(C(=O)Nc2ccc(C(C)(C)C)cc2)[nH]n1,x,x,x,x,1
CCCCN1C[C@H](c2ccccc2)[C@@H](CC(=O)NC)C1=O,x,x,x,x,0
O=C(NNC(=O)c1ccncc1)Nc1cc(Cl)ccc1Cl,x,x,x,x,-2
N#Cc1nc(-c2ccc(OCc3ccccc3Cl)cc2)oc1NCCCn1ccnc1,-1,37,99*,14,x
CCOc1ccc(-c2nnc(-c3ccncc3)o2)cc1OCC,0,-1,78*,2,2
Cc1ccc(C(=O)CCNc2ccccc2)o1,4,10,94*,0,1
Cc1cc(C(=O)CC#N)c(C)n1-c1ccc(OC(F)F)cc1,2,9,-3,x,3
Cc1cccc(N(C(=O)CNC(=O)c2cccs2)C(C(=O)NC2CCCC2)c2ccncc2)c1 (configuration not stated),x,4,x,-37,-2
O=c1[nH]nc(Cc2ccccc2)c2ccccc12,0,-18,-5,3,0
Cc1ccc(C(=O)NCC(=O)OCc2nc3ccsc3c(=O)[nH]2)cc1C,x,x,x,x,2
CSc1nccc(NC(=O)c2cccc(Br)c2)n1,x,-6,x,x,12
CC(C)(C)CC(C)(C)c1ccc(O)c(CN2CCN(CCC#N)CC2)c1,0,35,97*,-6,1
COc1ccc(/C=C(/C(=O)c2ccc(Cl)cc2Cl)n2cncn2)cc1,-5,62*,23,x,-2
COc1ccc(C(=O)NCC2CCCO2)cc1S(=O)(=O)N1CCCc2ccccc21 (configuration not stated),-1,12,3,-20,0
COc1ccc(N2CCN(C(=O)CSc3ccccc3N)CC2)cc1,0,8,63*,5,-1
Cc1cccc(/C=N\N=C\c2cccc(C)c2)c1,x,-2,x,-2,-1
Cc1nc(C(F)(F)F)ccc1C(=O)N1CCC1(C)C(=O)NS(C)(=O)=O (configuration not stated),x,x,x,x,0
